# Calls of active or inactive are those of the source.
# Legend:
# [1] = system: Human immunodeficiency virus 1; assay: Antiviral activity against HIV1 3B in human MT4 cells assessed as protection against virus-induced cytopathogenicity by MTT assay; type: functional, organism-based; conditions: Human immunodeficiency virus 1, 3B
# In short: (§1)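 MT-4 cells at 6 × 10^5 cells/mL, mock- or virus-infected with HIV-1 IIIB or HIV-2 ROD at 100-300 CCID50, with serial 5-fold compound dilutions in triplicate. After 5 days, viability read by MTT at 540 and 690 nm, using the median OD of three wells. EC50 = 50% protection from viral cytopathic effect; CC50 = 50% reduction of OD540 in mock-infected cells. SI = CC50/EC50; mean ± SD of ≥2 experiments.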
# [2] = system: Human immunodeficiency virus 2; assay: Antiviral activity against HIV2 ROD in human MT4 cells assessed as protection against virus-induced cytopathogenicity by MTT assay; type: functional, organism-based; conditions: Human immunodeficiency virus 2, ISOLATE ROD; in short: as §1
# [3] = Cytotoxicity against human MT4 cells by MTT assay; type: cell-based; in short: as §1
# [4] = Selectivity index, ratio of CC50 for human MT4 cells to EC50 for HIV1 3B; type: toxicity, cell-based; conditions: read-out: Ratio CC50/EC50; in short: as §1
# [5] = Selectivity index, ratio of CC50 for human MT4 cells to EC50 for HIV2 ROD; type: toxicity, cell-based; conditions: read-out: Ratio CC50/EC50; in short: as §1
# [6] = system: Human immunodeficiency virus 1; assay: Antiviral activity against HIV1 3B in human MT4 cells assessed as inhibition of p24 protein production measured delay in infection up to 5 hrs by time-of addition experiment; type: functional, organism-based; conditions: in the assay text read “up to 10 hrs” for “up to 5 hrs”
# In short: (§2)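 Time-of-addition assay. MT-4 cells infected with HIV-1 IIIB at moi 0.5 to synchronize replication. Compounds added at various times from 0 to 25 h post-infection; p24 antigen in supernatant measured by ELISA at 31 h p.i. Reference drugs AZT and ritonavir were given at 100× their MT-4/MTT IC50.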
# [7] = system: Human immunodeficiency virus 1; assay: Antiviral activity against HIV1 3B in human MT4 cells assessed as inhibition of p24 protein production measured delay in infection up to 18 hrs by time-of addition experiment; type: functional, organism-based; conditions: in the assay text read “up to 10 hrs” for “up to 18 hrs”; in short: as §2
# [8] = system: Human immunodeficiency virus 1; assay: Antiviral activity against HIV1 in human HeLa cells assessed as inhibition of Tat-mediated transcription after 24 hrs by LTR-driven luciferase reporter assay; type: functional, organism-based
# In short: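 HeLa clone carrying an HIV-1 LTR-luciferase reporter, activated with subsaturating Tat or left without Tat for basal promoter activity. Cells incubated with increasing compound concentrations; luciferase measured in cell lysates 24 h after treatment. Controls were DMSO vehicle, untreated cells and flavopiridol at 10 μM.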
# C8166T = assay: Antiviral activity against integrase deficient Simian virus 40/HIV-1 chimera (n/N.Tag.oriT) virus in human C8166T cells assessed as inhibition of viral replication; type: functional, cell-based
# In short: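 C8166 T-cells were infected with HIV-1 NL4.3 or N/N.Tag.oriT and exposed to a range of compound concentrations. p24 in the supernatant was measured relative to untreated controls (100%). Toxicity was read in parallel by MTT.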
# [9] = system: Human immunodeficiency virus 1; assay: Antiviral activity against HIV1 3B in human […] cells assessed as inhibition of p24 production; type: functional, organism-based; conditions: Human immunodeficiency virus 1, 3B
# In short: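 Chronically infected HuT-78 cells washed with PBS and pelleted three times, then 200000 cells per 1 mL seeded with test compound at set concentrations. Grown 44 h; supernatant p24 measured by ELISA. EC50 = 50% reduction of p24 production; mean ± SD of at least three separate experiments. Nevirapine and ritonavir included as controls.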
# [10] = Cytotoxicity against human HuT78 by MTT assay; type: cell-based; conditions: HuT78 cells
# In short: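 Chronically infected HuT-78 cells; CC50 defined as the concentration reducing cell viability by 50%, measured by the MTT method. Mean ± SD of at least three separate experiments.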
# [11] = system: Human immunodeficiency virus 1; assay: Antiviral activity against HIV1 in human U1 cells assessed as inhibition of TNF-alpha-stimulated viral expression measured by p24 production; type: functional, organism-based; conditions: Human immunodeficiency virus 1, U1
# In short: (§3)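 Latently infected OM-10.1 and U1 cells at 5 × 10^5 cells/mL preincubated 2 h with or without compound, then stimulated with TNF-α 1 ng/mL or PMA 0.02 μM. After 2 days at 37 °C, p24 in supernatant measured by ELISA; viability assessed in parallel by MTT. EC50 = 50% reduction of p24; mean ± SD of ≥3 experiments.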
# [12] = Cytotoxicity against TNF-alpha-stimulated human U1 cells by MTT assay; type: cell-based; in short: as §3
# [13] = Selectivity index, ratio of CC50 for TNF-alpha-stimulated human U1 cells to EC50 for HIV1; type: toxicity, cell-based; conditions: read-out: Ratio CC50/EC50
# In short: (§4)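 OM-10.1 or U1 cells at 5 × 10⁵ cells/mL were preincubated with compound for 2 h, then stimulated with TNF-α 1 ng/mL or PMA 0.02 μM. After 2 days at 37 °C, supernatant p24 was measured by ELISA for EC50, and parallel cultures were read by MTT for CC50. SI = CC50/EC50. Mean ± SD of at least three experiments.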
# [14] = system: Human immunodeficiency virus 1; assay: Antiviral activity against HIV1 in human U1 cells assessed as inhibition of PMA-stimulated viral expression measured by p24 production; type: functional, organism-based; conditions: Human immunodeficiency virus 1, U1; in short: as §3
# [15] = Cytotoxicity against PMA-stimulated human U1 cells by MTT assay; type: cell-based; in short: as §3
# [16] = Selectivity index, ratio of CC50 for PMA-stimulated human U1 cells to EC50 for HIV1; type: toxicity, cell-based; conditions: read-out: Ratio CC50/EC50; in short: as §4
# [17] = system: Human immunodeficiency virus 1; assay: Antiviral activity against HIV1 in human OM10.1 cells assessed as inhibition of TNF-alpha-stimulated viral expression measured by p24 production; type: functional, organism-based; in short: as §3
# [18] = Cytotoxicity against TNF-alpha-stimulated human OM10.1 cells by MTT assay; type: cell-based; in short: as §3
# [19] = Selectivity index, ratio of CC50 for TNF-alpha-stimulated human OM10.1 cells to EC50 for HIV1; type: toxicity; conditions: read-out: Ratio CC50/EC50; in short: as §4
# [20] = system: Human immunodeficiency virus 1; assay: Antiviral activity against HIV1 in human OM10.1 cells assessed as inhibition of PMA-stimulated viral expression measured by p24 production; type: functional, organism-based; in short: as §3
# [21] = Cytotoxicity against PMA-stimulated human OM10.1 cells by MTT assay; type: cell-based; in short: as §3
# [22] = Selectivity index, ratio of CC50 for PMA-stimulated human OM10.1 cells to EC50 for HIV1; type: toxicity; conditions: read-out: Ratio CC50/EC50; in short: as §4
# [23] = system: Human immunodeficiency virus 1; assay: Antiviral activity against HIV1 3B mutant in human MT4 cells assessed as protection against virus-induced cytopathogenicity by MTT assay; type: functional, organism-based; conditions: Human immunodeficiency virus 1, 3B
# In short: (§5)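 Virus added at 100-300 CCID50 to MT-4 cells (6 × 10⁵ cells/mL) together with serial 5-fold compound dilutions, triplicate wells. Viability read by MTT after 5 days at 540 and 690 nm, using the median OD of three wells. EC50 is the concentration giving 50% protection from virus-induced cytopathic effect. Mean ± SD of at least two experiments.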
# [24] = Selectivity index, ratio of CC50 for human MT4 cells to EC50 for HIV1 3B mutant; type: toxicity, cell-based; conditions: read-out: Ratio CC50/EC50
# In short: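 SI = CC50 in mock-infected MT-4 cells (MTT, 5 days) divided by EC50 against the selected mutant in the MT-4 MTT cytopathicity assay.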
# [25] = system: Human immunodeficiency virus 1; assay: Antiviral activity against HIV1 3B mutant in human MT4 cells assessed as protection against virus-induced cytopathogenicity after 60 passage resistance selection by MTT assay; type: functional, organism-based; conditions: Human immunodeficiency virus 1, 3B; in short: as §5
# [26] = Selectivity index, ratio of CC50 for human MT4 cells to EC50 for HIV1 3B mutant after 60 passage resistance selection by MTT assay; type: toxicity, cell-based; conditions: read-out: Ratio CC50/EC50
# [27] = Cytotoxicity against human Jurkat cells by MTT assay; type: cell-based
# [28] = Selectivity index, ratio of CC50 for human Jurkat cells to EC50 for HIV1; type: toxicity, cell-based; conditions: read-out: Ratio CC50/EC50
# [29] = system: Human immunodeficiency virus 1; assay: Antiviral activity against HIV1 in human PBMC assessed as inhibition of p24 protein production by MTT assay; type: functional, organism-based; conditions: in the assay text read “by ELISA” for “by MTT assay”
# In short: (§6)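 PBMCs from healthy donors isolated by density centrifugation and stimulated 3 days with PHA. Blasts washed, plated at 2 × 10^5 per well with serial compound dilutions and infected with HIV at 1000 CCID50/mL. Medium and compound refreshed at day 4; p24 in supernatant measured by ELISA at day 7. EC50 = 50% inhibition of p24; SI = CC50/EC50.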
# [30] = Cytotoxicity against human PBMC by MTT assay; type: cell-based; conditions: in the assay text read “trypan blue exclusion method” for “MTT assay”
# In short: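 Cytotoxicity in PHA-stimulated PBMCs read by trypan blue exclusion; CC50 = concentration reducing viability of mock-infected cells by 50%. Mean ± SD of at least two experiments.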
# [31] = Selectivity index, ratio of CC50 for human PBMC to EC50 for HIV1; in short: as §6
# [32] = system: Human immunodeficiency virus 1; assay: Antiviral activity against HIV1 3B in human MT4 cells assessed as inhibition of p24 protein production measured delay in infection up to 10 hrs by time-of addition experiment; type: functional, organism-based; in short: as §2
# [33] = system: Human immunodeficiency virus 1; assay: Antiviral activity against HIV1 in human Jurkat cells assessed as inhibition of GFP expression by flow cytometry; conditions: Human immunodeficiency virus 1, Jurkat
smiles,measurement,setting,value
Cn1cc(C(=O)O)c(=O)c2ccc(N3CCN(c4ccccn4)CC3)nc21,EC50,[1],0.62 µg/mL
same,EC50,[2],0.55 µg/mL
same,CC50,[3],9.93 µg/mL
same,selectivity ratio,[4],16
same,selectivity ratio,[5],18
Cn1cc(C(=O)O)c(=O)c2ccc(N3CCN(c4nc5ccccc5s4)CC3)nc21,Activity,[6],Active
same,Activity,[7],Active
same,Activity,[8],Dose-dependent effect
same,Activity,C8166T,Active
same,EC50,[9],0.032 µg/mL
same,CC50,[10],> 10 µg/mL
same,EC50,[11],3 ng/mL
same,CC50,[12],0.99 µg/mL
same,selectivity ratio,[13],330
same,EC50,[14],2 ng/mL
same,CC50,[15],2.67 µg/mL
same,selectivity ratio,[16],1330
same,EC50,[17],3 ng/mL
same,CC50,[18],1.27 µg/mL
same,selectivity ratio,[19],422
same,EC50,[20],4 ng/mL
same,CC50,[21],0.75 µg/mL
same,selectivity ratio,[22],189
same,EC50,[23],0.019 µg/mL
same,selectivity ratio,[24],1280
same,EC50,[25],0.017 µg/mL
same,selectivity ratio,[26],1420
same,EC50,[1],0.03 µg/mL
same,EC50,[2],0.02 µg/mL
same,CC50,[3],12.1 µg/mL
same,selectivity ratio,[4],457
same,selectivity ratio,[5],522
same,CC50,[27],15.1 µg/mL
same,selectivity ratio,[28],44
same,EC50,[29],0.6 µg/mL
same,CC50,[30],10.3 µg/mL
same,Ratio CC50/EC50,[31],17
same,Activity,[32],Active
same,EC50,[33],0.34 µg/mL
Cn1cc(C(=O)O)c(=O)c2ccc(N3CCN(c4cccc(C(F)(F)F)c4)CC3)nc21,EC50,[1],> 0.41 µg/mL
same,EC50,[2],> 0.41 µg/mL
same,CC50,[3],0.41 µg/mL
same,selectivity ratio,[4],< 1
same,selectivity ratio,[5],< 1
Cn1cc(C(=O)O)c(=O)c2ccc(N3CCN(c4nccs4)CC3)nc21,EC50,[1],3.15 µg/mL
same,EC50,[2],0.922 µg/mL
same,CC50,[3],> 125 µg/mL
same,selectivity ratio,[4],> 40
same,selectivity ratio,[5],> 136

# From ChEMBL document CHEMBL1156788, “A 1,8-naphthyridone derivative targets the HIV-1 Tat-mediated transcription and potently inhibits the HIV-1 replication” (J Med Chem, 2010)
